In brackets after ≈: the same amount, converted by molar mass. Values belong to the molecule of their own block, whether it stands above or below them.
Experiments:
[1] = biological target: T1, Hexokinase-4 (Homo sapiens) (UniProt P35557); assay: Activation of glucokinase (unknown origin) using glucose as substrate assessed as stimulation concentration required to achieve 150% activity relative to control
T1 sequence (whole entry): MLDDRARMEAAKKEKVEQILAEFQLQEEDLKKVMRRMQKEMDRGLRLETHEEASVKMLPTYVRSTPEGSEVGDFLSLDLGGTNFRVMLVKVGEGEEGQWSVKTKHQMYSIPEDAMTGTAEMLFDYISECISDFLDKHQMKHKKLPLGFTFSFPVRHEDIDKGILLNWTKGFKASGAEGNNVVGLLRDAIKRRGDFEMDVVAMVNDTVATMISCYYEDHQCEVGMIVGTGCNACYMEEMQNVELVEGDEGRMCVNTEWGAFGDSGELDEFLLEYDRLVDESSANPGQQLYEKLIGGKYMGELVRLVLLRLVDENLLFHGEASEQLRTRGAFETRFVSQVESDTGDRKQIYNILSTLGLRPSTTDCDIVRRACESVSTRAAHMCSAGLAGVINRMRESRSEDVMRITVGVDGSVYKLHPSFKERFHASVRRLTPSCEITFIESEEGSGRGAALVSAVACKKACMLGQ
How it was run: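 Read-out is the compound concentration giving GK activity 150% of control (SC1.5). Values are means of at least three independent assays. Assay CV averaged 15%.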

Mus musculus [2] = assay: Antidiabetic activity in C57Bl/6J mouse assessed as change in blood glucose level at 50 mg/kg, po after 4 hrs relative to vehicle-treated control; type: functional
How it was run: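 C57Bl/6J mice, 2 months old, n = 6 per group, fasted 2 h, received 50 mg/kg orally or vehicle. Blood was sampled at 2, 4, 6 and 8 h after dosing. The recorded value is % blood glucose change versus vehicle at 4 h.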

hERG (KCNH2) = hERG (KCNH2) (Homo sapiens, UniProt Q12809); assay: Inhibition of human ERG channel at 10 uM by patch clamp method
[3] = biological target: T1, Hexokinase-4 (Homo sapiens); assay: Activation of human recombinant glucokinase using glucose as substrate
How it was run: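 Recombinant human GK was run across a range of glucose concentrations with varied activator levels. Vmax and the glucose SC0.5 (concentration reaching half Vmax) were derived.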

[4] = AUC (0 to infinity) in dog at 30 mg/kg, po; type: ADME, organism-based, Canis lupus familiaris; set-up: time infinity, dose 30 mg/kg, route oral; conditions: plasma
[5] = Oral bioavailability in dog at 30 mg/kg; type: ADME, organism-based, Canis lupus familiaris; conditions: in vivo
[6] = Oral bioavailability in C57Bl/6J mouse at 30 mg/kg; type: ADME, organism-based; conditions: in vivo
[7] = Inhibition of cytochrome P450 (unknown origin); type: ADME, Homo sapiens
How it was run: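 IC50 was measured against 7 CYP isoforms.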

[8] = AUC (0 to infinity) in C57Bl/6J mouse at 30 mg/kg, po; type: ADME, organism-based; set-up: time infinity, dose 30 mg/kg, route oral; conditions: plasma
[9] = Dissociation constant, pKa of the compound; type: physicochemical
Mus musculus [10] = assay: Antidiabetic activity in diet induced obese C57Bl/6J mouse assessed as reduction in blood glucose level at 30 mg/kg, po after 2 to 4 hrs; type: functional; set-up: scale not given: the % may be the effect or the level left
How it was run: (§1)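 Diet-induced obese C57Bl/6J mice were used: 6 months old, on high-fat diet for 4 months, n = 9 per dose. Oral doses were 7.5, 15 and 30 mg/kg. Basal blood glucose lowering was read at 2 and 4 h post-dose.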

[11] = Fraction unbound in human plasma; type: ADME, cell-free
[12] = Tmax in dog at 30 mg/kg, po; type: ADME, organism-based, Canis lupus familiaris; set-up: dose 30 mg/kg, route oral; conditions: in vivo
[13] = Clearance in dog at 10 mg/kg, iv; type: ADME, organism-based, Canis lupus familiaris; set-up: dose 10 mg/kg, route intravenous; conditions: in vivo
Mus musculus [14] = assay: Antidiabetic activity in diet induced obese C57Bl/6J mouse assessed as reduction in blood glucose level at 15 mg/kg, po after 2 to 4 hrs; type: functional; set-up: scale not given: the % may be the effect or the level left; how it was run: as §1
[15] = Volume of distribution at steady state in dog at 10 mg/kg, iv; type: ADME, organism-based, Canis lupus familiaris; set-up: dose 10 mg/kg, route intravenous; conditions: in vivo, read-out: Vdss
[16] = AUC (0 to infinity) in C57Bl/6J mouse at 10 mg/kg, iv; type: ADME, organism-based; set-up: time infinity, dose 10 mg/kg, route intravenous; conditions: plasma
[17] = Metabolic stability in human hepatocytes after 3 hrs by LC-MS/MS analysis; type: ADME, cell-based, Hepatocyte; conditions: read-out: Stability
[18] = Clearance in C57Bl/6J mouse at 10 mg/kg, iv; type: ADME, organism-based; set-up: dose 10 mg/kg, route intravenous; conditions: in vivo
[19] = biological target: Voltage-gated inwardly rectifying potassium channel KCNH2 (Homo sapiens, UniProt Q12809); assay: Inhibition of human ERG channel
How it was run: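 hERG potassium channel current was measured by patch clamp at varied concentrations. IC50 was taken from the concentration-dependent inhibition.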

[20] = Cmax in dog at 30 mg/kg, po; type: ADME, organism-based, Canis lupus familiaris; set-up: dose 30 mg/kg, route oral; conditions: in vivo
Mus musculus [21] = assay: Antidiabetic activity in po dosed diet induced obese C57Bl/6J mouse assessed as reduction in blood glucose level after 2 to 4 hrs; type: functional; how it was run: as §1
[22] = Volume of distribution at steady state in C57Bl/6J mouse at 10 mg/kg, iv; type: ADME, organism-based; set-up: dose 10 mg/kg, route intravenous; conditions: in vivo, read-out: Vdss
[23] = Lipophilicity, log D of the compound at pH 7.4; type: physicochemical; conditions: buffer
[24] = AUC (0 to infinity) in dog at 10 mg/kg, iv; type: ADME, organism-based, Canis lupus familiaris; set-up: time infinity, dose 10 mg/kg, route intravenous; conditions: plasma
Mus musculus [25] = assay: Antidiabetic activity in po dosed diet induced obese C57Bl/6J mouse assessed as lowering blood glucose level; type: functional, organism-based
How it was run: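 Diet-induced obese C57Bl/6J mice were used: 6 months old, 4 months on high-fat diet, n = 9 per dose. Oral doses were 7.5, 15 and 30 mg/kg, with glucose followed at 2 and 4 h post-dose. The dose giving 25% glucose lowering (ED25) was reported.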

[26] = Apparent permeability of the compound across human Caco2 cells; type: ADME, cell-based; conditions: Caco-2
[27] = Tmax in C57Bl/6J mouse at 30 mg/kg, po; type: ADME, organism-based; set-up: dose 30 mg/kg, route oral; conditions: in vivo
Liver microsomes = assay: Covalent binding to human liver microsomes after 30 mins in presence of NADPH per mg of protein; type: ADME, Microsome; conditions: 0.5 h
How it was run: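 Covalent binding to human liver microsomes was measured with NADPH over 30 min. It is expressed per mg protein.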

[28] = Cmax in C57Bl/6J mouse at 30 mg/kg, po; type: ADME, organism-based; set-up: dose 30 mg/kg, route oral; conditions: in vivo
[29] = Solubility of the compound at pH 7.4; type: physicochemical; conditions: buffer

hERG (KCNH2), sequence (Q12809 whole entry): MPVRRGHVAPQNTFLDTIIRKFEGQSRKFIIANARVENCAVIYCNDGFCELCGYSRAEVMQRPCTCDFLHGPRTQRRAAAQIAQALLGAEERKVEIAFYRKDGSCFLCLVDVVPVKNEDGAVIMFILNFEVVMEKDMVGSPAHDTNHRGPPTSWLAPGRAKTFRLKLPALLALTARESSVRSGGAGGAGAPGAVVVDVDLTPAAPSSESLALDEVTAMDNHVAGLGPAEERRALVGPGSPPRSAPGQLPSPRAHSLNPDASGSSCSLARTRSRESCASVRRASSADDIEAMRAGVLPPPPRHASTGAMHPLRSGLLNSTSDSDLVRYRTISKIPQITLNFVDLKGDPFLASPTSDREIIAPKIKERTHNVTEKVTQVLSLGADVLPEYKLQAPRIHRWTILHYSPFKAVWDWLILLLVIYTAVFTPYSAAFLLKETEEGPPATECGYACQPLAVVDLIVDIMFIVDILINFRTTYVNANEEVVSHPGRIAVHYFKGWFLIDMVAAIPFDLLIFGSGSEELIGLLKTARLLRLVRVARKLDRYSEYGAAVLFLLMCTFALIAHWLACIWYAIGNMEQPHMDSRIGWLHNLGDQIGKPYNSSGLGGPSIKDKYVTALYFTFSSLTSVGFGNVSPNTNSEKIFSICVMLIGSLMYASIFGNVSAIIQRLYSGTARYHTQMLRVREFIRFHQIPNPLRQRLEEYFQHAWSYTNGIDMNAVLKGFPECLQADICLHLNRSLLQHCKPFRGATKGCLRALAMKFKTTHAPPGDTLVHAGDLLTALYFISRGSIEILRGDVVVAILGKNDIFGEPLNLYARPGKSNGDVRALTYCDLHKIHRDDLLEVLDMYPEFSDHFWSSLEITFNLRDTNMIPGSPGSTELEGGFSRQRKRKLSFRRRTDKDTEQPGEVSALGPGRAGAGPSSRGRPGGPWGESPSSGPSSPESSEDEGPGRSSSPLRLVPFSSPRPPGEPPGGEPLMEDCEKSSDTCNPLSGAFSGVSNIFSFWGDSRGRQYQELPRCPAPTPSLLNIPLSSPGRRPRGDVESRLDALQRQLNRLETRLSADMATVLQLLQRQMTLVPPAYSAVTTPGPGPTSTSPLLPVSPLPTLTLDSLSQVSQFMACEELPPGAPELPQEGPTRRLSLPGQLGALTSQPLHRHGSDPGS
Voltage-gated inwardly rectifying potassium channel KCNH2, sequence (Q12809 whole entry): as above

SMILES: CS(=O)(=O)c1ccc(C(CC2CCOC2)C(=O)Nc2cnccn2)cc1Cl (stereo not given)
Activity [1]: 3.6 µM

SMILES: CC(C)(O)C#Cc1cnc(NC(=O)[C@H](CC2CCCC2)c2ccc(S(C)(=O)=O)c(Cl)c2)cn1
Activity [1]: 0.056 µM | Activity (Mus musculus [2]): -48%

SMILES: CS(=O)(=O)c1ccc([C@@H](CC2CCCC2)C(=O)Nc2cnc(C#CC3(O)CCOCC3)cn2)cc1Cl
Activity [1]: 0.075 µM | Activity (Mus musculus [2]): -45%

SMILES: COc1cc(C(CC2CCCC2)C(=O)Nc2cnccn2)ccc1S(C)(=O)=O (stereo not given)
Activity [1]: 1.9 µM | inhibition at 10 µM (hERG (KCNH2)): 36%

SMILES: CS(=O)(=O)c1ccc([C@@H](CC2CCCC2)C(=O)Nc2cnc(CCC3(O)CCOCC3)cn2)cc1Cl
Activity [1]: 0.13 µM | Activity (Mus musculus [2]): -43% | inhibition at 10 µM (hERG (KCNH2)): 40%

SMILES: CS(=O)(=O)c1ccc(C(CC2CCOCC2)C(=O)Nc2cnccn2)cc1Cl (stereo not given)
Activity [1]: 1.4 µM | Activity (Mus musculus [2]): -5.6% | inhibition at 10 µM (hERG (KCNH2)): 8.1%

SMILES: CN(C)CC#Cc1cnc(NC(=O)[C@H](CC2CCCC2)c2ccc(S(C)(=O)=O)c(Cl)c2)cn1
Activity [1]: 0.11 µM | Activity (Mus musculus [2]): -46% | inhibition at 10 µM (hERG (KCNH2)): 86%

SMILES: CS(=O)(=O)c1ccc([C@@H](CC2CCCC2)C(=O)Nc2cnccn2)cc1Cl
Activity [1]: 0.11 µM | Activity (Mus musculus [2]): -53%

Continued, in another order:

Activity [1]: 0.054 µM
SMILES: CSc1cnc(NC(=O)[C@H](CC2CCCC2)c2ccc(S(C)(=O)=O)c(Cl)c2)cn1
Activity (Mus musculus [2]): -26%

Activity [1]: 1.1 µM
SMILES: CS(=O)(=O)c1ccc([C@@H](CC2CCCC2)C(=O)Nc2cnc([C@@H](O)CO)cn2)cc1Cl
Activity (Mus musculus [2]): -35% | inhibition at 10 µM (hERG (KCNH2)): 21%

Activity [1]: 0.41 µM
SMILES: CS(=O)(=O)c1ccc([C@@H](CC2CCCC2)C(=O)Nc2cnc(C(=O)NO)cn2)cc1Cl
Activity (Mus musculus [2]): -14% | inhibition at 10 µM (hERG (KCNH2)): 37%

Activity [1]: 0.19 µM
SMILES: CS(=O)(=O)c1ccc([C@@H](CC2CCCC2)C(=O)Nc2cnc(OC[C@H](O)CO)cn2)cc1Cl
Activity (Mus musculus [2]): -38%

Activity [3]: Dose-dependent effect | AUC(0-inf) [4]: 54500 ng·h/mL | bioavailability [5]: 84% | bioavailability [6]: 50.3% | IC50 [7]: > 30 µM | AUC(0-inf) [8]: 12100 ng·h/mL | pKa [9]: 11.4 | fraction unbound [11]: 0.1 | Tmax [12]: 7.3 h | clearance [13]: 8 mL/min/kg | Vd [15]: 1.69 L/kg | AUC(0-inf) [16]: 8010 ng·h/mL | remaining at 3 h [17]: 95% | clearance [18]: 20.8 mL/min/kg | Activity [1]: 0.26 µM | Cmax [20]: 3790 ng/mL | Vd [22]: 1.44 L/kg | logD [23]: 2.7 | AUC(0-inf) [24]: 21600 ng·h/mL | Papp [26]: 3.36 ×10⁻⁶ cm/s | Tmax [27]: 4 h | Activity (Liver microsomes): 33 pmol | Cmax [28]: 1310 ng/mL | solubility [29]: 170 µg/mL (≈ 363 µM)
SMILES: CS(=O)(=O)c1ccc([C@@H](CC2CCCC2)C(=O)Nc2cnc([C@H](O)CO)cn2)cc1Cl
Activity (Mus musculus [10]): 45% | Activity (Mus musculus [14]): 32% | IC50 [19]: 70 µM | ED25 (Mus musculus [21]): 10 mg/kg | Activity (Mus musculus [25]): Dose-dependent effect | Activity (Mus musculus [2]): -44% | inhibition at 10 µM (hERG (KCNH2)): 22%

Activity [1]: 0.059 µM
SMILES: C/C(=N/O)c1cnc(NC(=O)[C@H](CC2CCCC2)c2ccc(S(C)(=O)=O)c(Cl)c2)cn1
Activity (Mus musculus [2]): -43% | inhibition at 10 µM (hERG (KCNH2)): 73%

Activity [1]: 0.4 µM
SMILES: C[S+]([O-])c1cnc(NC(=O)[C@H](CC2CCCC2)c2ccc(S(C)(=O)=O)c(Cl)c2)cn1 (stereo not given in full)
Activity (Mus musculus [2]): -26% | inhibition at 10 µM (hERG (KCNH2)): 27%

Activity [1]: 0.022 µM
SMILES: CS(=O)(=O)c1ccc([C@@H](CC2CCCC2)C(=O)Nc2cnc(C#CCO)cn2)cc1Cl
Activity (Mus musculus [2]): -46% | inhibition at 10 µM (hERG (KCNH2)): 46%

Activity [1]: 0.31 µM
SMILES: CC(C)(O)[C@@H](O)c1cnc(NC(=O)[C@H](CC2CCCC2)c2ccc(S(C)(=O)=O)c(Cl)c2)cn1
Activity (Mus musculus [2]): -44%

Activity [1]: 0.26 µM
SMILES: CS(=O)(=O)Cc1cnc(NC(=O)[C@H](CC2CCCC2)c2ccc(S(C)(=O)=O)c(Cl)c2)cn1
Activity (Mus musculus [2]): -39%

Activity [1]: 0.14 µM
SMILES: COCC#Cc1cnc(NC(=O)[C@H](CC2CCCC2)c2ccc(S(C)(=O)=O)c(Cl)c2)cn1
Activity (Mus musculus [2]): -49% | inhibition at 10 µM (hERG (KCNH2)): 53%

Activity [1]: 0.3 µM
SMILES: CS(=O)(=O)c1ccc([C@@H](CC2CCCC2)C(=O)Nc2cnc(OC[C@@H](O)CO)cn2)cc1Cl
Activity (Mus musculus [2]): -29%

Activity [1]: 0.037 µM
SMILES: CS(=O)(=O)c1ccc([C@@H](CC2CCCC2)C(=O)Nc2cnc(/C(N)=N\O)cn2)cc1Cl
Activity (Mus musculus [2]): -53% | inhibition at 10 µM (hERG (KCNH2)): 50%

From ChEMBL document CHEMBL2331552, “Identification of RO4597014, a Glucokinase Activator Studied in the Clinic for the Treatment of Type 2 Diabetes” (ACS Med Chem Lett, 2013)
